Data published in ChEMBL document CHEMBL3351398, “Discovery of a Potent and Selective DGAT1 Inhibitor with a Piperidinyl-oxy-cyclohexanecarboxylic Acid Moiety” (ACS Med Chem Lett, 2014).
Converted amounts (≈) assume the structure as drawn.

What was measured:
[1] = biological target: T1, Diacylglycerol O-acyltransferase 1 (Homo sapiens, UniProt O75907); test: Inhibition of human DGAT1
T1 sequence (O75907 whole entry): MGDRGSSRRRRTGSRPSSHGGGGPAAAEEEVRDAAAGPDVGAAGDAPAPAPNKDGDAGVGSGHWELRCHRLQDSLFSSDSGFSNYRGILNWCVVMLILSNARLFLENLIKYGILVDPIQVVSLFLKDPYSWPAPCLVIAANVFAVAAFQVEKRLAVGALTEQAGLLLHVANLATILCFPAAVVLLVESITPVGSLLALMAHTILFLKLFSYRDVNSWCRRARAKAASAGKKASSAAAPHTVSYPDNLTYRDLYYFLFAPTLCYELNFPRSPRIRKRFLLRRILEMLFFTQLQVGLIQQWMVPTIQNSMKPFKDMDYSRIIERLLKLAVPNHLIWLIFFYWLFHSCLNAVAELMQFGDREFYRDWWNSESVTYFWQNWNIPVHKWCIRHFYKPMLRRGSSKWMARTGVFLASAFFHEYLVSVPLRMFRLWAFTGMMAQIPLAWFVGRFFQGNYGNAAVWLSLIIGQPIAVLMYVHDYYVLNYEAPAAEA

[2] = biological target: Adenosine receptor A2a (Homo sapiens, UniProt P29274); test: Binding affinity to human A2A receptor
Adenosine receptor A2a, sequence (P29274 whole entry): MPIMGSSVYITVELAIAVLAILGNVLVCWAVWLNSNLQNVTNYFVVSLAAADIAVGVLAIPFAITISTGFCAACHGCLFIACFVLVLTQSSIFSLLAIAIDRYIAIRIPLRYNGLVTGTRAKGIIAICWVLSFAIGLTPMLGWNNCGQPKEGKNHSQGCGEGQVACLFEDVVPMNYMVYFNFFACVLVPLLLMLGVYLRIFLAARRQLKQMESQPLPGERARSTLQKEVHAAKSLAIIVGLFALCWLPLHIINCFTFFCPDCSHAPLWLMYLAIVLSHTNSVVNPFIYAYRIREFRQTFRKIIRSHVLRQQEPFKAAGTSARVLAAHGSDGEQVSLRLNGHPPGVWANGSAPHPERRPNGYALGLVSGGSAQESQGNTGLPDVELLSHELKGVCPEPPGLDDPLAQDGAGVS
Summary of the method: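 Recombinant human A2A receptor was tested in an in-house radioligand competition binding assay. The value is reported as Ki.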

[3] = test system: Mus musculus; test: Inhibition of plasma triglyceride accumulation in mouse at 10 mg/kg, po dosed 2 hrs before lipid challenge and measured at 18 hrs by lipid tolerance test; type: functional
Summary of the method: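 Mouse lipid tolerance test measuring plasma triglyceride excursion. Dosing was 10 mpk oral, with triglyceride reduction read at 18 h.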

[4] = biological target: Voltage-gated inwardly rectifying potassium channel KCNH2 (Homo sapiens, UniProt Q12809); test: Displacement of radiolabeled MK499 from human ERG
Voltage-gated inwardly rectifying potassium channel KCNH2, sequence (Q12809 whole entry): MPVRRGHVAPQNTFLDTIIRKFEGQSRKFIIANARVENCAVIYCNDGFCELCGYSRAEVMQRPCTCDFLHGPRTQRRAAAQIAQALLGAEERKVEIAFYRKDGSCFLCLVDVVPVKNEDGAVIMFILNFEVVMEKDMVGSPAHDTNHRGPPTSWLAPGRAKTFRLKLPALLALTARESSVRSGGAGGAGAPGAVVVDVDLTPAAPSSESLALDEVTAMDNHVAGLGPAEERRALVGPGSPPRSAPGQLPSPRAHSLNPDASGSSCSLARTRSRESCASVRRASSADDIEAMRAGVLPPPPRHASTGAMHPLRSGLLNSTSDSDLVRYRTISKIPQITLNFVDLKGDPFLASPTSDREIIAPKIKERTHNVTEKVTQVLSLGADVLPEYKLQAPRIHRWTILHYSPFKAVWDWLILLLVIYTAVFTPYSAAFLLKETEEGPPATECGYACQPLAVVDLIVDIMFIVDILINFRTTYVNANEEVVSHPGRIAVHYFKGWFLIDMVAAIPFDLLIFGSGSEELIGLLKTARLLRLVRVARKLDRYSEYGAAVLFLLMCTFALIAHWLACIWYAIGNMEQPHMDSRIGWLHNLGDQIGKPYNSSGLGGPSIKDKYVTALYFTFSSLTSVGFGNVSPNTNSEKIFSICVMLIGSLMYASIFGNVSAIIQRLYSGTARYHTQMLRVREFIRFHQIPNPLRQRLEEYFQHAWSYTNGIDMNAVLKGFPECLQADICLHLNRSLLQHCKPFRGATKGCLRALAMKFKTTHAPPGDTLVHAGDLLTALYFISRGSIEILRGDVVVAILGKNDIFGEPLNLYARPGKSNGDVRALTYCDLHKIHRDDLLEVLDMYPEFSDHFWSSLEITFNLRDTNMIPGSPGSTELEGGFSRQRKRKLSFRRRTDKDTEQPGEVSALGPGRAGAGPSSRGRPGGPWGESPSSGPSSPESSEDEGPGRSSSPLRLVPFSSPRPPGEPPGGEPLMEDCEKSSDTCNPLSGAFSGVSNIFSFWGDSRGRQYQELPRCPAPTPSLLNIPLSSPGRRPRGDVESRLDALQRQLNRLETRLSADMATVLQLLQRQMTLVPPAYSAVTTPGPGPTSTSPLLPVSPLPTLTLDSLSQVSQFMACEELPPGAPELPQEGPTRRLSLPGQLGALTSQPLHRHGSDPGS
Summary of the method: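 hERG off-target activity was measured in a competitive binding assay against radiolabeled MK-499. The value is reported as Ki.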

[5] = Solubility in PBS buffer at pH 2; type: physicochemical
Summary of the method: (§1)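 High-throughput solubility test in PBS buffer at pH 2 and at pH 7. Free form and salt forms (TFA, formate, ammonium) were tested separately.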

[6] = Solubility in PBS buffer at pH 7; type: physicochemical; summary of the method: as §1
[7] = Unbound fraction in mouse plasma; type: ADME, cell-free
[8] = Plasma concentration in Sprague-Dawley rat at 3 mg/kg, po dosed 2 hrs before lipid challenge and measured at 4 hrs by lipid tolerance test; type: ADME, organism-based; set-up: dose 3 mg/kg, route oral
Summary of the method: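 Rat lipid tolerance test at oral doses of 1 and 3 mpk. Reduction of lipid excursion was normalized to a reference DGAT1 inhibitor given at 10 mpk, set as 100%. Plasma drug levels were the parent and its cis isomer combined, measured 4 h after oral dosing.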

[9] = test system: Salmonella typhimurium; test: Induction of mutagenicity in Salmonella typhimurium TA98 assessed as increase in number of revertants in presence of metabolic activation; type: toxicity, organism-based; settings: salmonella enterica subsp. enterica serovar typhimurium
Summary of the method: (§2)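 Microbial reverse-mutation (Ames) test in strains TA1535, TA98 and TA100, with and without metabolic activation. The concentration range was 30 to 5000 μg/plate. A positive call required a 2-fold or greater increase in revertants relative to the solvent control.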

[10] = test system: Salmonella typhimurium; test: Induction of mutagenicity in Salmonella typhimurium TA98 assessed as increase in number of revertants in absence of metabolic activation; type: toxicity, organism-based; settings: salmonella enterica subsp. enterica serovar typhimurium; summary of the method: as §2
[11] = Oral bioavailability in Sprague-Dawley rat at 2 mg/kg; type: ADME, organism-based; settings: in vivo
[12] = Half life in Sprague-Dawley rat at 1 mg/kg, iv or 2 mg/kg, po; type: ADME, organism-based; settings: in vivo
[13] = Clearance in Beagle dog at 1 mg/kg, iv or 4 mg/kg, po; type: ADME, organism-based, Canis lupus familiaris; settings: in vivo
Summary of the method: (§3)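 Single-dose pharmacokinetics. Beagle dogs were dosed at 1 mg/kg iv as a solution in 30% captisol (pH 8) and at 4 mg/kg po in 0.5 methylcellulose.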

[14] = Half life in Beagle dog at 1 mg/kg, iv or 4 mg/kg, po; type: ADME, organism-based, Canis lupus familiaris; settings: in vivo; summary of the method: as §3
[15] = test system: Canis familiaris; test: AUC in Beagle dog assessed as cis-4-((1-(5-(5-(trifluoromethyl)-1H-benzo[d]imidazol-2-yl)pyridin-2-yl)piperidin-4-yl)oxy)cyclohexanecarboxylic acid at 4 mg/kg, po; type: ADME, organism-based, Canis lupus familiaris, Plasma; set-up: dose 4 mg/kg, route oral; settings: in vivo; summary of the method: as §3
[16] = Drug level in plasma of C57BL/6 mouse at 10 mg/kg, po after 3 hrs; type: ADME, organism-based; set-up: dose 10 mg/kg, route oral
Summary of the method: (§4)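 Tissue distribution in C57BL/6 mice. A single oral dose of 10 mg/kg was given as a solution in EtOH/PEG400/water (10:50:40). Parent and its cis isomer were both measured, in μM, in plasma, liver, small intestine, adipose fat and skin at 3 h and 24 h.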

[17] = Drug level in liver of C57BL/6 mouse at 10 mg/kg, po after 3 hrs; type: ADME, organism-based; set-up: dose 10 mg/kg, route oral; settings: read-out: Drug uptake; summary of the method: as §4
[18] = Drug level in small intestine of C57BL/6 mouse at 10 mg/kg, po after 3 hrs; type: ADME, organism-based; set-up: dose 10 mg/kg, route oral; settings: read-out: Drug uptake; summary of the method: as §4
[19] = Drug level in adipose fat of C57BL/6 mouse at 10 mg/kg, po after 3 hrs; type: ADME, organism-based, Adipose tissue; set-up: dose 10 mg/kg, route oral; settings: read-out: Drug uptake; summary of the method: as §4
[20] = Drug level in liver of C57BL/6 mouse at 10 mg/kg, po after 24 hrs; type: ADME, organism-based; set-up: dose 10 mg/kg, route oral; settings: read-out: Drug uptake; summary of the method: as §4
[21] = Drug level in skin of C57BL/6 mouse at 10 mg/kg, po after 24 hrs; type: ADME, organism-based, Zone of skin; set-up: dose 10 mg/kg, route oral; settings: read-out: Drug uptake; summary of the method: as §4
[22] = test system: Plasma; test: Drug level in plasma of C57BL/6 mouse assessed as cis-4-((1-(5-(5-(trifluoromethyl)-1H-benzo[d]imidazol-2-yl)pyridin-2-yl)piperidin-4-yl)oxy)cyclohexanecarboxylic acid level at 10 mg/kg, po after 24 hrs; type: ADME, organism-based; set-up: dose 10 mg/kg, route oral; settings: in vivo; summary of the method: as §4
[23] = test system: Liver; test: Drug level in liver of C57BL/6 mouse assessed as cis-4-((1-(5-(5-(trifluoromethyl)-1H-benzo[d]imidazol-2-yl)pyridin-2-yl)piperidin-4-yl)oxy)cyclohexanecarboxylic acid level at 10 mg/kg, po after 24 hrs; type: ADME, organism-based; set-up: dose 10 mg/kg, route oral; settings: in vivo, read-out: Drug uptake; summary of the method: as §4
[24] = test system: Intestine; test: Drug level in small intestine of C57BL/6 mouse assessed as cis-4-((1-(5-(5-(trifluoromethyl)-1H-benzo[d]imidazol-2-yl)pyridin-2-yl)piperidin-4-yl)oxy)cyclohexanecarboxylic acid level at 10 mg/kg, po after 24 hrs; type: ADME, organism-based; set-up: dose 10 mg/kg, route oral; settings: in vivo, read-out: Drug uptake; summary of the method: as §4
[25] = Drug level in adipose fat of C57BL/6 mouse assessed as cis-4-((1-(5-(5-(trifluoromethyl)-1H-benzo[d]imidazol-2-yl)pyridin-2-yl)piperidin-4-yl)oxy)cyclohexanecarboxylic acid level at 10 mg/kg, po after 24 hrs; type: ADME, organism-based, Adipose tissue; set-up: dose 10 mg/kg, route oral; settings: in vivo, read-out: Drug uptake; summary of the method: as §4
[26] = test system: Zone of skin; test: Drug level in skin of C57BL/6 mouse assessed as cis-4-((1-(5-(5-(trifluoromethyl)-1H-benzo[d]imidazol-2-yl)pyridin-2-yl)piperidin-4-yl)oxy)cyclohexanecarboxylic acid level at 10 mg/kg, po after 24 hrs; type: ADME, organism-based; set-up: dose 10 mg/kg, route oral; settings: in vivo, read-out: Drug uptake; summary of the method: as §4
[27] = test system: Liver; test: Drug level in liver of C57BL/6 mouse assessed as cis-4-((1-(5-(5-(trifluoromethyl)-1H-benzo[d]imidazol-2-yl)pyridin-2-yl)piperidin-4-yl)oxy)cyclohexanecarboxylic acid level at 10 mg/kg, po after 3 hrs; type: ADME, organism-based; set-up: dose 10 mg/kg, route oral; settings: in vivo, read-out: Drug uptake; summary of the method: as §4
[28] = test system: Zone of skin; test: Drug level in skin of C57BL/6 mouse assessed as cis-4-((1-(5-(5-(trifluoromethyl)-1H-benzo[d]imidazol-2-yl)pyridin-2-yl)piperidin-4-yl)oxy)cyclohexanecarboxylic acid level at 10 mg/kg, po after 3 hrs; type: ADME, organism-based; set-up: dose 10 mg/kg, route oral; settings: in vivo, read-out: Drug uptake; summary of the method: as §4

O=C(O)[C@H]1CC[C@H](OC2CCN(c3ccc(-c4nc5cc(C(F)(F)F)ccc5[nH]4)cn3)CC2)CC1 showed an IC50 [1] of 0.0039 µM, a Ki [2] of 4.6 µM and an inhibition in vivo at 10 mg/kg [3] of 89%. For the same compound, the Ki [4] was 10 µM, the solubility [5] was 167 µM (≈ 81.6 µg/mL) and the solubility [6] was 153 µM (≈ 74.7 µg/mL). The fraction unbound [7] was 0.078, the concentration at 4 h [8] was 58 nM and the Activity [9] was “Non-toxic”. For the same compound, the Activity [10] was “Non-toxic”, the bioavailability [11] was 8% and the half-life [12] was 0.91 h. The clearance [13] was 88.9 mL/min/kg, the half-life [14] was 1.16 h and the AUC [15] was 0.11 µM·h. It also gave a concentration at 3 h [16] of 324 nM, a concentration at 3 h [17] of 21600 nM and a concentration at 3 h [18] of 36600 nM. It also gave a concentration at 3 h [19] of 237 nM, a concentration at 24 h [20] of 4020 nM and a concentration at 24 h [21] of 167 nM. For the same compound, the concentration [22] was less than 10 nM, the concentration [23] was 672 nM and the concentration [24] was 76 nM. For the same compound, the concentration [25] was less than 10 nM, the concentration [26] was 18 nM and the concentration [27] was 6910 nM. It also gave a concentration [28] of 46 nM.
